Activity calls are given as the source filed them. The calls are words filed in the database; no cut-off is given here.
Columns and labels:
[1] = biological target: Sterol O-acyltransferase 1 (Oryctolagus cuniculus); test: In vitro inhibition of rabbit intestinal acyl coenzyme A:cholesterol acyltransferase using [1-14C]oleolyl-CoA
[2] = tested on: Rattus norvegicus; test: Percent change in total cholesterol in cholic acid (0.5%)-cholesterol (1.5%)-peanut oil (5.5%)-fed rats (50 mg/kg was administered as the standard dose); No change; format: functional, organism-based
How it was run: (§1)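 Acute screen: rats given a single gavage dose, 50 mg/kg standard unless noted, suspended in carboxymethylcellulose plus Tween-20 in water, then a single high-fat, high-cholesterol meal (0.5% cholic acid, 1.5% cholesterol, 5.5% peanut oil). Overnight rise in plasma total cholesterol measured as % change versus control. Stomachs checked for food. ANOVA with Fisher's multiple range test, p<0.05.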

[3] = organism: Rattus norvegicus; test: Percent change in total cholesterol in cholic acid (0.5%)-cholesterol (1.5%)-peanut oil (5.5%)-fed rats; format: functional
How it was run: as §1

[4] = tested on: Rattus norvegicus; test: The compound at a dose of 50 mg/kg is evaluated for percent change in High Density Lipoprotein (HDl) level in chronic cholesterol fed rat screen; No change; format: functional, organism-based; design: dose 50 mg/kg
How it was run: (§2)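 Chronic model: rats fed the high-fat, high-cholesterol diet for 14 days. In the second week, 50 mg/kg given daily by gavage in carboxymethylcellulose/Tween-20 aqueous vehicle. Plasma HDL and non-HDL cholesterol expressed as % change versus control. Body-weight gain monitored. ANOVA with Fisher's multiple range test, p<0.05.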

[5] = tested on: Rattus norvegicus; test: The compound at a dose of 50 mg/kg is evaluated for percent change in Non-High Density Lipoprotein level in chronic cholesterol fed rat screen; format: functional
How it was run: as §2

[6] = tested on: Rattus norvegicus; test: The compound at a dose of 50 mg/kg is evaluated for percent change in High Density Lipoprotein (HDL) level in chronic cholesterol fed rat screen; format: functional
How it was run: as §2

[7] = tested on: Rattus norvegicus; test: The compound at a dose of 50 mg/kg is evaluated for percent change in High Density Lipoprotein (HDl) level in chronic cholesterol fed rat screen; format: functional
How it was run: as §2

| SMILES | IC50 [1] | Change [3] | also measured |
| --- | --- | --- | --- |
| CC(C)c1cccc(C(C)C)c1NC(=O)NCC(NC(=O)c1ccccc1)c1ccccc1 (centres undefined) | 530 nM | – | Change [2]: inactive |
| COc1ccc(CNC(CNC(=O)Nc2c(C(C)C)cccc2C(C)C)Cc2ccccc2)cc1 (single isomer, unassigned; (-)) | 270 nM | -30% | – |
| CCOC(=O)N1CCN(CCCCCC(=O)NC(CNC(=O)Nc2c(C(C)C)cccc2C(C)C)c2ccccc2)CC1 (centres undefined) | 2800 nM | – | Change [2]: inactive |
| CC(C)c1cccc(C(C)C)c1NC(=O)NCC(NCc1ccc(O)c(CN(C)C)c1)c1ccccc1 (single isomer, unassigned; (-)) | 490 nM | -46% | – |
| CC(C)c1cccc(C(C)C)c1NC(=O)NCC(NC(=O)CCCCCN(CCO)CCO)c1ccccc1 (centres undefined) | 2800 nM | -4% | – |
| CCCCC(=O)NC(CNC(=O)Nc1c(C(C)C)cccc1C(C)C)c1ccccc1 (centres undefined) | 430 nM | -8% | – |
| CC(C)c1cccc(C(C)C)c1NC(=O)NCC(NC(=O)CCCCCN(C)C)c1ccccc1 (centres undefined) | 4200 nM | – | Change [2]: inactive |
| CC(C)c1cccc(C(C)C)c1NC(=O)NCC(NC(=O)c1c(Cl)cccc1Cl)c1ccccc1 (centres undefined) | 1200 nM | – | Change [2]: inactive |
| CC(C)c1cccc(C(C)C)c1NC(=O)NCC(NC(=O)c1ccco1)c1ccccc1 (centres undefined) | 440 nM | -37% | – |
| CCCCCCCCCC(=O)NC(CNC(=O)Oc1c(C(C)C)cccc1C(C)C)c1ccccc1 (racemic) | 760 nM | 25% | – |
| CC(C)c1cccc(C(C)C)c1NC(=O)NCC(NC(=O)c1ccc(C(F)(F)F)cc1)c1ccccc1 (centres undefined) | 510 nM | -9% | – |
| CC(C)c1cccc(C(C)C)c1NC(=O)NCC(NCc1cccnc1)c1ccccc1 (centres undefined) | 370 nM | -26% | – |
| CC(C)c1cccc(C(C)C)c1NC(=O)NCC(NC(=O)CCCCCBr)c1ccccc1 (centres undefined) | 380 nM | -36% | – |
| CCCCC(=O)NCC(CNC(=O)Nc1c(C(C)C)cccc1C(C)C)c1ccccc1 (centres undefined) | 610 nM | -6% | – |
| CC(C)c1cccc(C(C)C)c1NC(=O)NCC1(c2ccc(N(C)C)cc2)CCCC1 [NEVANIMIBE] | – | – | Change [5]: -62%; Change [6]: 200% |
| CC(C)c1cccc(C(C)C)c1NC(=O)NCC(CNC(=O)c1ccccc1)c1ccccc1 (centres undefined) | 1900 nM | – | Change [2]: inactive |
| CC(C)c1cccc(C(C)C)c1NC(=O)NCC(NC(=O)c1cnccn1)c1ccccc1 (centres undefined) | 440 nM | -19% | – |
| COc1ccc(C(=O)NC(CNC(=O)Nc2c(C(C)C)cccc2C(C)C)c2ccccc2)cc1 (centres undefined) | 330 nM | -7% | – |
| CCCCCCCCCC(=O)NC(CNC(=O)Nc1c(C(C)C)cccc1C(C)C)c1ccccc1 (centres undefined) | 590 nM | -29% | – |

| SMILES | IC50 [1] | Change [3] | also measured |
| --- | --- | --- | --- |
| CC(C)c1cccc(C(C)C)c1NC(=O)NCC(NC(=O)c1cc2ccccc2[nH]1)c1ccccc1 (centres undefined) | 2300 nM | -3% | – |
| CC(=O)NC(CNC(=O)Nc1c(C(C)C)cccc1C(C)C)c1ccccc1 (centres undefined) | 2500 nM | – | Change [2]: inactive |
| CC(C)c1cccc(C(C)C)c1NC(=O)NCC(CNCc1ccccc1)c1ccccc1 (centres undefined) | 160 nM | -46% | – |
| CCCCCCC(=O)NCC(CNC(=O)Nc1c(C(C)C)cccc1C(C)C)c1ccccc1 (centres undefined) | 650 nM | – | Change [2]: inactive |
| CC(C)c1cccc(C(C)C)c1NC(=O)NCC(NC(=O)c1cccc2ccccc12)c1ccccc1 (centres undefined) | 970 nM | -14% | – |
| CC(C)c1cccc(C(C)C)c1NC(=O)NCC(NC(=O)CCCCCN)c1ccccc1 (centres undefined) | > 5000 nM | – | Change [2]: inactive |
| COCCCCCC(=O)NC(CNC(=O)Nc1c(C(C)C)cccc1C(C)C)c1ccccc1 (centres undefined) | 380 nM | – | Change [2]: inactive |
| COc1ccc(C(=O)NC(CNC(=O)Nc2c(C(C)C)cccc2C(C)C)C2CCCCC2)cc1 (racemic) | 250 nM | -15% | – |
| CC(C)=CCCC(C)CC(=O)NC(CNC(=O)Nc1c(C(C)C)cccc1C(C)C)c1ccccc1 (centres undefined) | 400 nM | – | Change [2]: inactive |
| COc1ccc(C(=O)NC2(CNC(=O)Nc3c(C(C)C)cccc3C(C)C)CCCC2)cc1 | 500 nM | -6% | – |
| CCCCCCCCCCCCCCCCCCNC(CNC(=O)Nc1c(C(C)C)cccc1C(C)C)c1ccccc1 (racemic) | 230 nM | -3% | – |
| CC(C)c1cccc(C(C)C)c1NC(=O)NCC(NC(=O)c1ccncc1)c1ccccc1 (centres undefined) | 3200 nM | -12% | – |
| Cc1ccc(C(=O)NC(CNC(=O)Nc2c(C(C)C)cccc2C(C)C)c2ccccc2)cc1 (centres undefined) | 350 nM | -1% | – |
| CC(C)c1cccc(C(C)C)c1NC(=O)NCC(CNC(=O)c1ccccn1)c1ccccc1 (centres undefined) | 300 nM | -7% | – |
| CC(C)c1cccc(C(C)C)c1NC(=O)NCC(NC(=O)c1ccc2ccccc2n1)c1ccccc1 (centres undefined) | 150 nM | -31% | – |
| CCCCCCCCCCCCCCCCCC(=O)NC(CNC(=O)Nc1c(C(C)C)cccc1C(C)C)c1ccccc1 (centres undefined) | 1700 nM | 8% | – |
| CC(C)c1cccc(C(C)C)c1OC(=O)NCC(NC(=O)OC(C)(C)C)c1ccccc1 (single isomer, unassigned; (-)) | 430 nM | 20% | – |
| COC(=O)CCCCC(=O)NC(CNC(=O)Nc1c(C(C)C)cccc1C(C)C)c1ccccc1 (centres undefined) | 2600 nM | – | Change [2]: inactive |
| CCCCCCC(=O)NC(CNC(=O)Nc1c(C(C)C)cccc1C(C)C)c1ccccc1 (centres undefined) | 150 nM | – | Change [2]: inactive |

Further compounds by falling IC50 [1], results first:

| IC50 [1] | SMILES | Change [3] | also measured |
| --- | --- | --- | --- |
| 130 nM | CC(C)c1cccc(C(C)C)c1NC(=O)NCC(NC(=O)c1cccc[n+]1[O-])c1ccccc1 (centres undefined) | -44% | Change [5]: -31%; Change [7]: 70% |
| 120 nM | CCCCCCCCCCCCCCCCNC(CNC(=O)Nc1c(C(C)C)cccc1C(C)C)c1ccccc1 (racemic) | – | Change [2]: inactive |
| 110 nM | CCCCCCCCCCCCNCC(CNC(=O)Nc1c(C(C)C)cccc1C(C)C)c1ccccc1 (racemic) | -54% | Change [4]: inactive |
| 110 nM | CCCCCCCNC(CNC(=O)Nc1c(C(C)C)cccc1C(C)C)c1ccccc1 (racemic) | -25% | – |
| 110 nM | CCCCCNC(CNC(=O)Nc1c(C(C)C)cccc1C(C)C)c1ccccc1 (racemic) | -38% | – |
| 90 nM | CCCC(CCC)(CNC(=O)Nc1c(C(C)C)cccc1C(C)C)NC(=O)c1ccc(OC)cc1 | -25% | – |
| 81 nM | CCCCCCCCCCCCCCCC(=O)NC(CNC(=O)Nc1c(C(C)C)cccc1C(C)C)c1ccccc1 (centres undefined) | – | Change [2]: inactive |
| 80 nM | COc1ccc(CNC(CNC(=O)Nc2c(C(C)C)cccc2C(C)C)C(C)C)cc1 (single isomer, unassigned; (-)) | -41% | – |
| 79 nM | CCCCCCCCCCCC(=O)NCC(CNC(=O)Nc1c(C(C)C)cccc1C(C)C)c1ccccc1 (centres undefined) | – | Change [2]: inactive |
| 77 nM | CCCCCCCCCCCC(=O)NC(CNC(=O)Nc1c(C(C)C)cccc1C(C)C)c1ccccc1 (centres undefined) | -16% | – |
| 53 nM | CC(C)c1cccc(C(C)C)c1NC(=O)NCC(NCc1ccccc1)c1ccccc1 (stereo in doubt; 9k(+)) | -41% | – |
| 52 nM | Cc1ccc(CNC(CNC(=O)Nc2c(C(C)C)cccc2C(C)C)c2ccccc2)cc1 (racemic) | -45% | – |
| 51 nM | CC(C)c1cccc(C(C)C)c1NC(=O)NCC(NCc1cccs1)c1ccccc1 (single isomer, unassigned; (+)) | -19% | – |
| 51 nM | CC(C)c1cccc(C(C)C)c1NC(=O)NCC(NCc1ccccc1)c1ccccc1 (racemic) | -36% | – |
| 50 nM | COc1ccc(CNC(CNC(=O)Nc2c(C(C)C)cccc2C(C)C)CC(C)C)cc1 (centres undefined) | -32% | – |
| 48 nM | COc1ccc(CNC(CNC(=O)Nc2c(C(C)C)cccc2C(C)C)c2ccccc2)cc1 (racemic) | -54% | – |
| 48 nM | CC(C)c1cccc(C(C)C)c1NC(=O)NCC(NCc1ccoc1)c1ccccc1 (centres undefined) | -38% | – |
| 45 nM | COc1ccccc1CNC(CNC(=O)Nc1c(C(C)C)cccc1C(C)C)c1ccccc1 (single isomer, unassigned; (-)) | -23% | – |
| 45 nM | CCCCCCCCCCCCNC(CNC(=O)Nc1c(C(C)C)cccc1C(C)C)c1ccccc1 (racemic) | -45% | Change [5]: 27%; Change [7]: 29% |
| 45 nM | CC(C)c1cccc(C(C)C)c1NC(=O)NCC(NCc1ccccc1C(F)(F)F)c1ccccc1 (single isomer, unassigned; (-)) | -42% | – |
| 39 nM | COc1ccc(CNC(CNC(=O)Nc2c(C(C)C)cccc2C(C)C)c2ccccc2)cc1 (single isomer, unassigned; (-)) | -45% | – |
| 33 nM | CC(C)c1cccc(C(C)C)c1NC(=O)NCC(NCc1ccccc1)c1ccccc1 (single isomer, unassigned; (-)) | -29% | – |
| 17 nM | CC(C)c1cccc(C(C)C)c1NC(=O)NCC1(c2ccccc2)CCCC1 | -38% | Change [5]: -7%; Change [7]: -12% |

From ChEMBL document CHEMBL1127542, “Inhibitors of acyl-CoA:cholesterol O-acyl transferase (ACAT) as hypocholesterolemic agents. 8. Incorporation of amide or amine functionalities into a series of disubstituted ureas and carbamates. Effects on ACAT inhibition in vitro and efficacy in vivo” (J Med Chem, 1994)
